According to PMC9998351 (Steroids, 2023):
“And” between values parts separate entries of the source, which are not always exact repeats. Identical values can stand only once. “Also recorded” adds a separate entry of the source.

Experiments:
[1] = tested on: CRPC CWR22Rv1 xenograft tumors; conditions: ref [26], cited from earlier work
male Nude mice [2] = experiment: Acute toxicity; format: in vivo; conditions: male nude mice
Acute toxicity [3] = format: in vivo, mice; conditions: male, Nude, mouse, in vivo, ip
male CD-1 mice = experiment: Acute toxicity; format: in vivo; conditions: male CD-1 mice
Acute toxicity [4] = format: in vivo, mice; conditions: male, CD-1, mouse, in vivo, po
[5] = Intravenous pharmacokinetics in rats; format: in vivo; conditions: for Cmax/D / Tmax / AUCinf / AUClast / C0 / CL / Cmax / T1/2 / Vss / Vz / AUC(0-inf) / AUC(0-t) / clearance / half-life / Vd: 1 mg/kg IV; for AUC(0-inf): AUCinf; for AUC(0-t): AUClast; for clearance: CL
Outline: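 Single 1 mg/kg IV dose to jugular-vein-catheterised Sprague Dawley rats (8–12 wk, 3/sex), given in cremophor:ethanol:saline (1:1:8), pH 4.0 (acetic acid), at 10 ml/kg. EDTA blood was taken at 5, 15, 30 min, 1, 2, 4, 6 and 24 h for plasma. Plasma was prepared by acetonitrile precipitation and aqueous dilution, then run on LC-MS/MS (positive ESI, MRM 439.2>371.2, abiraterone internal standard). Noncompartmental PK.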

male Nude mice [6] = experiment: Chronic dosing toxicity in male nude mice; format: in vivo; conditions: male nude mice
[7] = Chronic dosing toxicity in male nude mice; format: in vivo; conditions: male, Nude, mouse, in vivo, ip
[8] = Oral pharmacokinetics and bioavailability in rats; format: in vivo; conditions: both, Sprague Dawley, rat, plasma, oral
Outline: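 Sprague Dawley rats (8–12 wk, 3/sex/group, catheterised jugular vein) got one oral gavage dose of 10 or 50 mg/kg. Dose was a solution in cremophor:ethanol:saline (1:1:8), pH 4.0, at 10 ml/kg. EDTA plasma was collected at 5, 15, 30 min, 1, 2, 4, 6 and 24 h, precipitated with acetonitrile, and quantified by LC-MS/MS against abiraterone internal standard. Noncompartmental parameters; bioavailability from oral AUClast versus IV.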

[9] = female rats, individual rat, 1 mg/kg
[10] = female, Sprague Dawley, rat, plasma, iv, 1 mg/kg, female rats, GeoMean
[11] = female, Sprague Dawley, rat, plasma, iv, 1 mg/kg, female rats, individual rat
[12] = male rats, individual rat, 1 mg/kg
[13] = male, Sprague Dawley, rat, plasma, iv, 1 mg/kg, male rats, GeoMean (third rat excluded)

C[C@]12CC[C@H](n3ccnc3)CC1=CC[C@@H]1[C@@H]2CC[C@]2(C)C(n3cnc4ccccc43)=CC[C@@H]12 [Compound 2, 3β-(1H-imidazole-1-yl)-17-(1H-benzimidazole-1-yl)-androsta-5,16-diene]
Host toxicity ([1]; CWR22Rv1 xenograft study): no apparent host toxicity | Suppression of tumor growth ([1]; CWR22Rv1 xenograft, 2 at 7.53-fold lower equimolar dose than Gal, p < 0.01): 84% | Efficacy compared with enzalutamide ([1]; CWR22Rv1 xenograft): more efficacious than enzalutamide | Mortality (male Nude mice [2]; 100 mg/kg single intraperitoneal dose, 3 mice, 100 mg/kg): one mouse died in the 100 mg/kg group | Signs of toxicity (male Nude mice [2]; 25 and 50 mg/kg single intraperitoneal dose, two weeks): did not exhibit any signs of toxicity | MTD at 2 weeks (Acute toxicity [3]): 50 mg/kg | Tolerability and mortality (male CD-1 mice; 100 mg/kg PO, observed 72 hrs): well tolerated, and no mortality was observed | Mortality (male CD-1 mice; 1000 mg/kg PO, 3 mice, 1000 mg/kg): two mice died on days 2 and the third mice died on day 3; also recorded: Two mice were in a moribund stage and found dead 36 hrs. post dose, the third mice died 72 hrs. post dose | Clinical signs (male CD-1 mice; 1000 mg/kg PO, after 24 hrs): piloerection, apathy (inactive) and hypothermia | Gross necropsy, organ toxicity (male CD-1 mice; all three dose groups (100, 300, 1000 mg/kg PO), postmortem): no evident organ toxicity | Signs of toxicity at necropsy (male CD-1 mice; low (100 mg/kg) and medium (300 mg/kg) dose PO, after 72 hrs): no signs of toxicity were observed | NOAEL at 72 h (Acute toxicity [4]): > 300 mg/kg | Cmax/D ([5]; female rats, GeoMean): 311 ng/mL/mg/kg | Tmax ([5]; female rats, individual rat): 0.0833 h | AUCinf [5, 9]: 199 µg·min/mL and 171 µg·min/mL | AUClast [5, 9]: 140 µg·min/mL and 126 µg·min/mL | C0 [5, 9]: 342 ng/mL and 418 ng/mL | CL [5, 9]: 5.03 mL/min/kg and 5.85 mL/min/kg | Cmax [5, 9]: 291 ng/mL and 350 ng/mL | Cmax/D [5, 9]: 296 ng/mL/mg/kg and 291 ng/mL/mg/kg and 350 ng/mL/mg/kg | T1/2 [5, 9]: 15.0 h and 13.8 h | Tmax [5, 9]: 0.25 h and 0.0833 h | Vss [5, 9]: 5.99 L/kg and 6.31 L/kg | Vz [5, 9]: 6.51 L/kg and 6.98 L/kg | AUC(0-inf) [5, 10]: 3380 ng·h/mL | AUC(0-inf) [5, 11]: 4130 ng·h/mL | AUC(0-t) [5, 10]: 2400 ng·h/mL | AUC(0-t) [5, 11]: 2800 ng·h/mL | C0 ([5]; female, Sprague Dawley, rat, plasma, iv, 1 mg/kg, C0, female rats, GeoMean): 333 ng/mL | C0 ([5]; female, Sprague Dawley, rat, plasma, iv, 1 mg/kg, C0, female rats, individual rat): 259 ng/mL | clearance [5, 10]: 4.92 mL/min/kg | clearance [5, 11]: 4.04 mL/min/kg | Cmax ([5]; female, Sprague Dawley, rat, plasma, iv, 1 mg/kg, Cmax, female rats, GeoMean): 311 ng/mL | Cmax ([5]; female, Sprague Dawley, rat, plasma, iv, 1 mg/kg, Cmax, female rats, individual rat): 296 ng/mL | half-life ([5]; female, Sprague Dawley, rat, plasma, iv, 1 mg/kg, T1/2, female rats, GeoMean): 14.3 h | half-life ([5]; female, Sprague Dawley, rat, plasma, iv, 1 mg/kg, T1/2, female rats, individual rat): 14.1 h | Tmax ([5]; female, Sprague Dawley, rat, plasma, iv, 1 mg/kg, Tmax, female rats, GeoMean): 0.12 h | Vd ([5]; female, Sprague Dawley, rat, plasma, iv, 1 mg/kg, Vss, female rats, GeoMean): 5.73 L/kg | Vd ([5]; female, Sprague Dawley, rat, plasma, iv, 1 mg/kg, Vss, female rats, individual rat): 4.96 L/kg | Vd ([5]; female, Sprague Dawley, rat, plasma, iv, 1 mg/kg, Vz, female rats, GeoMean): 6.08 L/kg | Vd ([5]; female, Sprague Dawley, rat, plasma, iv, 1 mg/kg, Vz, female rats, individual rat): 4.93 L/kg | Overt toxic effects during conduct of PK study ([5]; male and female rats, single dose 1 mg/kg IV, 10 or 50 mg/kg PO): No overt toxic effects were observed | Cmax/D ([5]; male rats, GeoMean (third rat excluded)): 305 ng/mL/mg/kg | AUCinf [5, 12]: 64.0 µg·min/mL and 321 µg·min/mL | AUClast [5, 12]: 46.6 µg·min/mL and 139 µg·min/mL | C0 [5, 12]: 443 ng/mL | CL [5, 12]: 15.6 mL/min/kg and 3.11 mL/min/kg | Cmax [5, 12]: 392 ng/mL | Cmax/D [5, 12]: 237 ng/mL/mg/kg and 392 ng/mL/mg/kg | T1/2 [5, 12]: 2.96 h and 31.4 h | Vss [5, 12]: 8.14 L/kg | Vz [5, 12]: 4.00 L/kg and 8.46 L/kg | AUC(0-inf) [5, 13]: 2380 ng·h/mL | AUC(0-t) [5, 13]: 1340 ng·h/mL | C0 ([5]; male, Sprague Dawley, rat, plasma, iv, 1 mg/kg, C0, male rats, GeoMean (third rat excluded)): 336 ng/mL | C0 ([5]; male, Sprague Dawley, rat, plasma, iv, 1 mg/kg, C0, male rats, individual rat): 254 ng/mL | clearance [5, 13]: 6.97 mL/min/kg | Cmax ([5]; male, Sprague Dawley, rat, plasma, iv, 1 mg/kg, Cmax, male rats, GeoMean (third rat excluded)): 305 ng/mL | Cmax ([5]; male, Sprague Dawley, rat, plasma, iv, 1 mg/kg, Cmax, male rats, individual rat): 237 ng/mL | half-life ([5]; male, Sprague Dawley, rat, plasma, iv, 1 mg/kg, T1/2, male rats, GeoMean (third rat excluded)): 9.64 h | Tmax ([5]; male, Sprague Dawley, rat, plasma, iv, 1 mg/kg, Tmax, male rats, GeoMean (third rat excluded)): 0.0833 h | Tmax ([5]; male, Sprague Dawley, rat, plasma, iv, 1 mg/kg, Tmax, male rats, individual rat): 0.0833 h | Vd ([5]; male, Sprague Dawley, rat, plasma, iv, 1 mg/kg, Vss, male rats, GeoMean (third rat excluded)): 5.81 L/kg | Vd ([5]; male, Sprague Dawley, rat, plasma, iv, 1 mg/kg, Vss, male rats, individual rat): 4.14 L/kg | Vd ([5]; male, Sprague Dawley, rat, plasma, iv, 1 mg/kg, Vz, male rats, GeoMean (third rat excluded)): 5.82 L/kg | Mortality (male Nude mice [6]; 0.5 MTD group, five days a week for two weeks, day 7): Two mice died | Condition of other groups (male Nude mice [6]; chronic dosing 0.2 MTD and MTD groups, 14 days): looked healthy | MTD at 14 days [7]: 25 to 50 mg/kg | bioavailability [8]: 32 to 47%
